Laboratory results: ChEMBL document CHEMBL5303300, “EUbOPEN Chemogenomics Library - Multiplex” (2023)
Values joined by “and” are separate entries in the source; they are usually repeats but may differ in a detail not shown here. Equal entries are not always repeated.

Legend:
HEK-293T = experiment: Multiplex assay against HEK293T; format: toxicity, cell-based; settings: human, number of replicates 2
Method in brief: (§1)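 Live cells were stained at seeding with Hoechst33342, BioTracker Green Microtubule Cytoskeleton Dye, MitoTracker Red and Annexin V Alexa Fluor 680. Following compound addition, they were imaged on a CQ1 microscope at 37°C and 5% CO2 and gated by CellPathfinder machine learning into Hoechst high-intensity objects or normal cells, with normal cells split into healthy, pyknosed or fragmented nuclei and pyknosed cells into mitotic or apoptotic. Tubulin, mitochondrial-mass and membrane-permeability phenotypes are per cents of healthy-nucleus cells.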

U2OS = experiment: Multiplex assay against U2OS; format: toxicity, cell-based; settings: human, number of replicates 2; method in brief: as §1
[1] = 12 h, 1 µM, compound concentration 1 uM
[2] = 12 h, 10 µM, compound concentration 10 uM
[3] = 24 h, 1 µM, compound concentration 1 uM
[4] = 24 h, 10 µM, compound concentration 10 uM
[5] = 48 h, 1 µM, compound concentration 1 uM
[6] = 48 h, 10 µM, compound concentration 10 uM

With `Cc1cn(CCN2CCN(c3ccccc3-c3cc(C#N)cc(C(=O)NCCCN4CCCC4)c3)CC2)c2ccccc12` the “Population Apoptotic (%)” value (HEK-293T; [1]) was 34% and 44%, the “Population Fragmented Nuclei (%)” value (HEK-293T; [1]) was 3% and the “Population Healthy Nuclei (%)” value (HEK-293T; [1]) was 82% and 84%. The “Population Hoechst High Intensity Objects (%)” value (HEK-293T; [1]) was 7% and 6%, the “Population Membrane Permeable-Phenotype (%)” value (HEK-293T; [1]) was 3% and 4% and the “Population Mitochondria Different-Phenotype (%)” value (HEK-293T; [1]) was 26% and 20%. The “Population Mitotic Cells (%)” value (HEK-293T; [1]) was 65% and 55%, the “Population Normal (%)” value (HEK-293T; [1]) was 92% and 93% and the “Population Pyknosed Nuclei (%)” value (HEK-293T; [1]) was 13% and 12%. For the same compound, the “Population Tubulin-Different-Phenotype (%)” value (HEK-293T; [1]) was 72% and 71%, the “Total Cell Count” value (HEK-293T; [1]) was 634 and 574 and the “Population Apoptotic (%)” value (HEK-293T; [2]) was 70% and 65%. For the same compound, the “Population Fragmented Nuclei (%)” value (HEK-293T; [2]) was 2%, the “Population Healthy Nuclei (%)” value (HEK-293T; [2]) was 81% and 78% and the “Population Hoechst High Intensity Objects (%)” value (HEK-293T; [2]) was 5%. The “Population Membrane Permeable-Phenotype (%)” value (HEK-293T; [2]) was 2% and 1%, the “Population Mitochondria Different-Phenotype (%)” value (HEK-293T; [2]) was 71% and 72% and the “Population Mitotic Cells (%)” value (HEK-293T; [2]) was 30% and 34%. The “Population Normal (%)” value (HEK-293T; [2]) was 94%, the “Population Pyknosed Nuclei (%)” value (HEK-293T; [2]) was 16% and 18% and the “Population Tubulin-Different-Phenotype (%)” value (HEK-293T; [2]) was 97% and 94%. For the same compound, the “Total Cell Count” value (HEK-293T; [2]) was 511 and 463, the “Population Apoptotic (%)” value (HEK-293T; [3]) was 46% and 42% and the “Population Fragmented Nuclei (%)” value (HEK-293T; [3]) was 5% and 3%. The “Population Healthy Nuclei (%)” value (HEK-293T; [3]) was 86% and 89%, the “Population Hoechst High Intensity Objects (%)” value (HEK-293T; [3]) was 8% and the “Population Membrane Permeable-Phenotype (%)” value (HEK-293T; [3]) was 3%. The “Population Mitochondria Different-Phenotype (%)” value (HEK-293T; [3]) was 12%, the “Population Mitotic Cells (%)” value (HEK-293T; [3]) was 53% and 57% and the “Population Normal (%)” value (HEK-293T; [3]) was 91%. For the same compound, the “Population Pyknosed Nuclei (%)” value (HEK-293T; [3]) was 7% and 6%, the “Population Tubulin-Different-Phenotype (%)” value (HEK-293T; [3]) was 57% and 51% and the “Total Cell Count” value (HEK-293T; [3]) was 1111 and 826. For the same compound, the “Population Apoptotic (%)” value (HEK-293T; [4]) was 77% and 76%, the “Population Fragmented Nuclei (%)” value (HEK-293T; [4]) was 1% and 3% and the “Population Healthy Nuclei (%)” value (HEK-293T; [4]) was 85% and 79%. For the same compound, the “Population Hoechst High Intensity Objects (%)” value (HEK-293T; [4]) was 9% and 4%, the “Population Membrane Permeable-Phenotype (%)” value (HEK-293T; [4]) was 1% and 2% and the “Population Mitochondria Different-Phenotype (%)” value (HEK-293T; [4]) was 88% and 81%. The “Population Mitotic Cells (%)” value (HEK-293T; [4]) was 22% and 23%, the “Population Normal (%)” value (HEK-293T; [4]) was 90% and 95% and the “Population Pyknosed Nuclei (%)” value (HEK-293T; [4]) was 12% and 16%. The “Population Tubulin-Different-Phenotype (%)” value (HEK-293T; [4]) was 97% and 95%, the “Total Cell Count” value (HEK-293T; [4]) was 524 and 487 and the “Population Apoptotic (%)” value (HEK-293T; [5]) was 16% and 21%. The “Population Fragmented Nuclei (%)” value (HEK-293T; [5]) was 14% and 8%, the “Population Healthy Nuclei (%)” value (HEK-293T; [5]) was 82% and 87% and the “Population Hoechst High Intensity Objects (%)” value (HEK-293T; [5]) was 10% and 8%. The “Population Membrane Permeable-Phenotype (%)” value (HEK-293T; [5]) was 5% and 3%, the “Population Mitochondria Different-Phenotype (%)” value (HEK-293T; [5]) was 1% and 4% and the “Population Mitotic Cells (%)” value (HEK-293T; [5]) was 83% and 78%. For the same compound, the “Population Normal (%)” value (HEK-293T; [5]) was 89% and 91%, the “Population Pyknosed Nuclei (%)” value (HEK-293T; [5]) was 3% and 4% and the “Population Tubulin-Different-Phenotype (%)” value (HEK-293T; [5]) was 27% and 31%. The “Total Cell Count” value (HEK-293T; [5]) was 2524 and 1476, the “Population Apoptotic (%)” value (HEK-293T; [6]) was 65% and 73% and the “Population Fragmented Nuclei (%)” value (HEK-293T; [6]) was 6% and 8%. The “Population Healthy Nuclei (%)” value (HEK-293T; [6]) was 82% and 77%, the “Population Hoechst High Intensity Objects (%)” value (HEK-293T; [6]) was 7% and 11% and the “Population Membrane Permeable-Phenotype (%)” value (HEK-293T; [6]) was 3% and 1%. For the same compound, the “Population Mitochondria Different-Phenotype (%)” value (HEK-293T; [6]) was 57% and 66%, the “Population Mitotic Cells (%)” value (HEK-293T; [6]) was 34% and 26% and the “Population Normal (%)” value (HEK-293T; [6]) was 92% and 88%. For the same compound, the “Population Pyknosed Nuclei (%)” value (HEK-293T; [6]) was 10% and 14%, the “Population Tubulin-Different-Phenotype (%)” value (HEK-293T; [6]) was 90% and 93% and the “Total Cell Count” value (HEK-293T; [6]) was 709 and 587. For the same compound, the “Population Apoptotic (%)” value (U2OS; [1]) was 100% and 75%, the “Population Healthy Nuclei (%)” value (U2OS; [1]) was 73% and 79% and the “Population Hoechst High Intensity Objects (%)” value (U2OS; [1]) was 0%. The “Population Membrane Permeable-Phenotype (%)” value (U2OS; [1]) was 8% and 10%, the “Population Mitochondria Different-Phenotype (%)” value (U2OS; [1]) was 25% and 38% and the “Population Mitotic Cells (%)” value (U2OS; [1]) was 0% and 25%. For the same compound, the “Population Normal (%)” value (U2OS; [1]) was 100%, the “Population Pyknosed Nuclei (%)” value (U2OS; [1]) was 10% and 16% and the “Population Tubulin-Different-Phenotype (%)” value (U2OS; [1]) was 38% and 27%. For the same compound, the “Population Apoptotic (%)” value (U2OS; [2]) was 100% and 82%, the “Population Fragmented Nuclei (%)” value (U2OS; [2]) was 37% and 13% and the “Population Healthy Nuclei (%)” value (U2OS; [2]) was 37% and 53%. The “Population Hoechst High Intensity Objects (%)” value (U2OS; [2]) was 0%, the “Population Membrane Permeable-Phenotype (%)” value (U2OS; [2]) was 33% and 41% and the “Population Mitochondria Different-Phenotype (%)” value (U2OS; [2]) was 62% and 56%. The “Population Mitotic Cells (%)” value (U2OS; [2]) was 0% and 17%, the “Population Normal (%)” value (U2OS; [2]) was 100% and the “Population Pyknosed Nuclei (%)” value (U2OS; [2]) was 25% and 33%. For the same compound, the “Population Tubulin-Different-Phenotype (%)” value (U2OS; [2]) was 91%, the “Total Cell Count” value (U2OS; [2]) was 64 and 135 and the “Population Apoptotic (%)” value (U2OS; [3]) was 73% and 87%. For the same compound, the “Population Healthy Nuclei (%)” value (U2OS; [3]) was 54% and 85%, the “Population Hoechst High Intensity Objects (%)” value (U2OS; [3]) was 0% and the “Population Membrane Permeable-Phenotype (%)” value (U2OS; [3]) was 8% and 7%. For the same compound, the “Population Mitochondria Different-Phenotype (%)” value (U2OS; [3]) was 23% and 47%, the “Population Mitotic Cells (%)” value (U2OS; [3]) was 26% and 12% and the “Population Normal (%)” value (U2OS; [3]) was 100%. For the same compound, the “Population Pyknosed Nuclei (%)” value (U2OS; [3]) was 24% and 12% and the “Population Tubulin-Different-Phenotype (%)” value (U2OS; [3]) was 29% and 24%.
